Assay results reported in ChEMBL document CHEMBL1132285, “The presence of substituents on the aryl moiety of the aryl phosphoramidate derivative of d4T enhances anti-HIV efficacy in cell culture: A structure-activity relationship” (J Med Chem, 1999).

Assays:
CCRF-CEM [1] = assay: In vitro effective compound concentration required to protect CEM/TK cells against the cytopathogenicity of HIV-2; details: Homo sapiens
CCRF-CEM [2] = assay: In vitro effective compound concentration required to protect CEM/O cells against the cytopathogenicity of HIV-1; format: functional, cell-based; details: Homo sapiens
Summary of the method: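 CEM/0 cells at 250 000 cells/mL were infected with HIV-1 (~20 CCID50/mL) or HIV-2 strain ROD (~100 CCID50/mL), then mixed 1:1 with compound dilutions. After 4 days at 37 °C, giant cell formation was scored. EC50 is the concentration inhibiting HIV-induced giant cell formation by 50%. Values are means of 2–4 independent experiments.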

SMILES: Cc1cn([C@H]2C=C[C@@H](CO)O2)c(=O)[nH]c1=O [STAVUDINE]
- EC50 (CCRF-CEM [1]): 33 µM
- EC50 (CCRF-CEM [2]): 0.651 µM
